# Compound activity deposited in PubChem BioAssay by The Scripps Research Institute Molecular Screening Center.
# ABHD5 PLIN5 PPI = inhibitors of human ABHD5-perilipin-5 interaction. Q00G26+Q8WTS1. Split G. princeps luciferase complementation, luminescence, 4 h. inhibition, % at 4 µM. 0.78% of 360,000 active. AID 602281;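 active = inhibition above the mean inhibition across every tested compound plus 3 SD, cut at about 22% in these data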;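 note: 0% = DMSO only wells and the 100% control is not disclosed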
# RBBP9 inh = inhibitors of human serine hydrolase RBBP9; recombinant RBBP9, FP-Rh probe fluorescence polarization; inhibition, % at 7.94 µM; 0.2% of 220,000 active;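 active = inhibition above the campaign mean of all tested compounds plus 3 SD, cut at about 14% in these data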;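 note: plate controls were DMSO wells with RBBP9 for no effect and wells lacking RBBP9 protein for full effect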
# Target sequence (O75884 whole entry, looked up): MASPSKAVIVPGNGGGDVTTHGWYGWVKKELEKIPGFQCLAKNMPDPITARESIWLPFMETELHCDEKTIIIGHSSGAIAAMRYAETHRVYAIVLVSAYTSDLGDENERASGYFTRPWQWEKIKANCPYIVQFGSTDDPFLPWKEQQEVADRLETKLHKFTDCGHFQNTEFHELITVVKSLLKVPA
#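 Test system – recombinant human RBBP9 · Input – RBBP9 2.5 µM in dispensing solution, pre-mixing · Medium – Tris buffer pH 8.0, NaCl, Pluronic · Schedule – preincubation 30 min plus labeling 45 min at 25 °C · Measured by – fluorescence polarization · Measure – % inhibition · Controls – DMSO and no-protein wells · Replicates – one well per compound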
# PRMT1 FP inh = inhibitors of human PRMT1; recombinant PRMT1, activity-based probe fluorescence polarization; inhibition, % at 2.79 µM; 1.3% of 370,000 active;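 active = inhibition above about 21% made by adding two undisclosed values, limit read from the data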
# MBD2 DNA inh = MBD2-methylated oligo binding inhibition. Q9UBB5. TR-FRET, MBD2 binding to methylated oligonucleotide. inhibition, % at 4.4 µM. 0.31% of 370,000 active. AID 686964; in the data active = inhibition above about 13%
# Target sequence (Q9UBB5 whole entry, looked up): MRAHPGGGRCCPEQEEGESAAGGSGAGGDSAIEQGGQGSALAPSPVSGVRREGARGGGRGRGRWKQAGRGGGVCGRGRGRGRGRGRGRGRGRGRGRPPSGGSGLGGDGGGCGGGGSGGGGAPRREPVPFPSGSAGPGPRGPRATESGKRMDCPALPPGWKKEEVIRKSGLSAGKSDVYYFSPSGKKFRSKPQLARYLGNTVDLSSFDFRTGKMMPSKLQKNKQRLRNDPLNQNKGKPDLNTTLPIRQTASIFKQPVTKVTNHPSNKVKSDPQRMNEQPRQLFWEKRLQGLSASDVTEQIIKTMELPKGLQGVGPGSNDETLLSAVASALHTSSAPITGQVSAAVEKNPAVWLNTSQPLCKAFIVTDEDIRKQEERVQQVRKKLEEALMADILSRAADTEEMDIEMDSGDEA
# LEDGF integ inh = blocks HIV-1 LEDGF/p75-dependent DNA integration; TR-FRET IN-LEDGF/p75 DNA integration, Eu/Cy5; inhibition, % at 3.7 µM; 0.64% of 370,000 active;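 active = inhibition above the screen-wide mean plus 3 SD, cut at about 13% in these data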;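 note: signal is the Cy5 over europium emission ratio at 671 and 618 nm; 0% = plate median of compound wells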
# UHRF1 MBD2 ctr = UHRF1 methyl-DNA binding inhibition; AID 687016; Q96T88; inhibition, % at 4.4 µM; UHRF1 binding to methylated oligo, TR-FRET; 0.75% of 370,000 active;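 note: UHRF1 SRA domain binding a hemimethylated CpG hairpin DNA probe; 0% = median of test compound wells and 100% = reference inhibitor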
# UHRF1 ctr MBD2 = UHRF1 methyl-oligo binding inhibition as MBD2 counter-screen | 25% of 1,000 active | AID 720530 | shares compounds with MBD2 DNA inh | UHRF1 binding to methylated oligonucleotide, TR-FRET | inhibition, % at 4.4 µM;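 note: UHRF1 SRA domain binding a labeled hemimethylated CpG hairpin DNA; 0% = vehicle only and 100% = reference inhibitor with vehicle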
# MBD2 confirm = confirmation of human MBD2-DBD methylated oligonucleotide binding inhibitors. 26% of 1,000 active. TR-FRET MBD2-DBD binding to methylated oligonucleotide. shares compounds with MBD2 DNA inh. inhibition, % at 4.4 µM; in the data active = inhibition above about 14%
# The depositor's hits bear a star; x = not tested or not shown; ! = a repeat was not active. Compounds with a hit are over-represented: about 3.1% of the library has one in this group of screens. Cut-off read from the data, not from the text of the source, unless noted: active = inhibition above about 21%; inactive = the rest.
SMILES,ABHD5 PLIN5 PPI,RBBP9 inh,PRMT1 FP inh,MBD2 DNA inh,LEDGF integ inh,UHRF1 MBD2 ctr,UHRF1 ctr MBD2,MBD2 confirm
NS(=O)(=O)c1ccc(CCNC(=O)c2ccc3nccnc3c2)cc1,2,x,9,15*,3,18,34*,26*
Nc1cc(Nc2ccccc2)ccn1,-3,x,-2,44*,-4,-1,7,2
COC(=O)[C@]12C[C@H](CC(=O)NCC3CCCCC3)C(=O)N(Cc3ccc(Cl)cc3Cl)C1=C[C@H](C(C)(C)C)O[C@@H]2C,x,x,3,-4,-2,0,x,x
Cc1nn(CCc2n[nH]c(=S)n2-c2ccc(F)cc2)c(C)c1[N+](=O)[O-],-3,-4,1,73*,-2,0,8,2
COc1cc(/C=C2\SC(=Nc3ccccc3)N(CCc3c[nH]c4ccccc34)C2=O)ccc1OC(C)C(=O)O (stereo not drawn),-2,-8,4,4,-3,4,x,x
Clc1cc(Cl)cc(CNC2CCC23CCCCC3)c1 (stereo not drawn),x,x,-1,-4,-1,0,x,x
CC1CCC2(CCC(=O)N2CCCO)CC1 (stereo not drawn),x,x,2,2,-1,0,x,x
COc1cc2sc3cc(NCC[C@@H]4CCCN4C)ccc3c(=O)c2cc1OC,9,x,-2,18*,0,0,10,22*
O=C(Nc1ccc(Cl)cc1)N1CCN(Cc2nc3ccccc3c(=O)[nH]2)CC1,x,x,-5,1,-1,3,x,x
Cc1ccc(CNC(=O)c2nnn(-c3cccc(C)c3)c2N)cc1,-2,-4,7,15*,10,28*,6,2
Cc1ccc(CC(=O)Nc2nc3c(s2)CCCC3)cc1,-19,1,3,13*,-1,11,5,3
CN(C(=O)CNC(=O)c1ccccc1OCC(=O)Nc1ccc(Br)cc1)c1ccccc1,x,x,1,-3,4,1,x,x
CC(C)CN1C(=O)[C@@]2(CC(=O)N(C)C2c2ccccc2)c2cc(-n3cc(CCCC#N)nn3)ccc21 (stereo partly drawn),x,x,-3,-5,0,1,x,x
CNC(=O)c1c(NC(=O)c2ccc(S(=O)(=O)N3CCCCC3)cc2)sc2c1CCN(C(C)C)C2,10,x,4,16*,-4,16,17,9
COC(=O)c1ccc(C(=O)OC)c(NC(=O)Cc2cccs2)c1,3,x,-1,16*,1,20,22*,15*
CCCCNc1c(-c2ccc(OC)c(SC(C)CC)c2)nc2ccc(C)cn12 (stereo not drawn),2,x,1,14*!,1,-2,9,3
COC(=O)C1CN(Cc2ccc(C)cc2)CCS(=O)(=O)N1Cc1cn(Cc2ccc(Cl)cc2)nn1 (stereo not drawn),x,x,-4,-5,2,8,x,x
O=C(N1CCOCC1)N1CC[C@H]2[C@H](CCCN2Cc2ccccc2)C1,x,x,1,2,1,1,x,x
COc1ccc2cc3cc(C(=O)Nc4ccc(F)cc4)sc3nc2c1,x,x,10,29*,-3,8,29*,28*
Cc1cc(=O)[nH]c(SCC(=O)Nc2cccc(Cl)c2F)n1,x,x,-2,-3,4,2,x,x
CCCCN(C)C(=O)CSc1nnc(-c2cccnc2)n1C1CCCCC1,x,x,0,-6,0,3,x,x
COC(=O)/C(C#N)=C/c1ccc(-c2ccc(S(N)(=O)=O)cc2)o1,3,-10,-3,1,-4,0,x,x
CC(CCN1CCC(C(O)(c2ccccc2)c2ccccc2)CC1)Oc1ccc(C#N)c(F)c1 (stereo not drawn),x,x,0,-1,-3,0,x,x
CC(C)C1Nc2ccc(S(N)(=O)=O)cc2C2C=CCC21 (stereo not drawn),-5,-8,8,-2,0,-6,x,x
COC(=O)[C@]12CCCCC=C1N(Cc1ccc(OC)cc1)C(=O)[C@@H]2CC(=O)N1CCCC1,x,x,8,2,-4,3,x,x
SMILES,ABHD5 PLIN5 PPI,RBBP9 inh,PRMT1 FP inh,MBD2 DNA inh,LEDGF integ inh,UHRF1 MBD2 ctr,UHRF1 ctr MBD2,MBD2 confirm
C=CCn1c(SCC(N)=O)nc2scc(-c3ccc(C)o3)c2c1=O,13,-6,17,14*,-5,10,2,0
Cc1cccc2c(N=NC(=O)c3ccc(NS(=O)(=O)c4cccs4)cc3)c(O)[nH]c12,3,x,5,21*,-2,0,4,3
Cc1ccc(-n2c(SCC(=O)Nc3ccccc3-c3ccccc3)nnc2-c2ccccc2)cc1,x,x,-1,-2,-1,-5,x,x
COc1cc(-c2nnc(COC(=O)c3ccc(C)o3)o2)cc(OC)c1OC,0,x,-2,18*,4,39*,9,8
CCC1(c2ccccc2)NC(=O)N(CC(=O)Nc2ccc3c(c2)CCC3)C1=O (stereo not drawn),1,x,0,1,-5,1,x,x
COc1ccccc1NC(=S)OC1CCC12CCC(c1ccccc1)CC2 (stereo not drawn),x,x,2,-2,-6,0,x,x
Cn1c(-c2ccccc2)cc(=O)n1-c1ccccc1,1,x,2,62*,-1,-1,6,4
Cc1ccc(-c2csc3nc4cc(C(=O)NC5CCC(O)CC5)ccc4c(=O)n23)cc1 (stereo not drawn),4,x,1,14*,1,20,13,8
CN1C2=N[C@@H](c3ccc4ccccc4c3)CC(=O)N2/C(=C\c2ccccc2)[C@H]1c1ccccc1,x,x,18,14*,2,28*,20,12
COc1ccc2c(c1)CCCN2C(=O)C1CCCN(S(=O)(=O)c2ccc(C(C)(C)C)cc2)C1 (stereo not drawn),x,x,5,2,-2,0,x,x
CNC(C)C(=O)NC(C(=O)N1CCCC1C(=O)NNc1ccccc1)C(C)C (stereo not drawn),-1,x,3,46*,11,56*,9,2
N#CCC(=O)Nc1ccc(C(=O)OCC(=O)c2ccc3c(c2)NC(=O)CO3)cc1,-3,x,0,14*,-2,14,17,13*
COc1cc(OC)cc(-c2sc3ccc(OC)cc3c2C#CC2(N)CCCCC2)c1,11,x,4,14*,9,29*,3,7
